# Experimental data: paper PMC2791397 (Biochimica et biophysica acta, 2009)
# Tests used:
# yeast cells = test: Cellular growth in the presence of varying concentrations of 3-AT; format: cell-based, budding yeast Saccharomyces cerevisiae; conditions: 30°C, three to five days
# How it was run: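 BY4742-background strains (MATα his3Δ1 leu2Δ0 lys2Δ0 ura3Δ0; isogenic MATa dot1Δ or hmt1Δ) made HIS+ by transformation with a 1.75 kb HIS3 fragment. GCN5 deleted with a gcn5::hisG-URA3-hisG fragment. Log-phase cells from rich medium were serially diluted, spotted onto SC –His plates containing varying 3-AT concentrations, and scored for growth.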
# [1] = tested on: Imidazoleglycerol-phosphate dehydratase (His3p); conditions: cited from earlier work
# Hmt1p = Hmt1p (Saccharomyces cerevisiae, UniProt P38074); test: Kinetic studies of Hmt1p-mediated H4 peptide methylation; format: biochemical, budding yeast Saccharomyces cerevisiae; conditions: peptide 0.01 to 10 μM, 3.3 μM 3H-SAM, app. 25 ng GST-Hmt1p, pH 8.0, 30°C, 3 min; Hanes/Wolffe plot; average, n ranging from 2 to 8
# Chain of Hmt1p (P38074 whole entry): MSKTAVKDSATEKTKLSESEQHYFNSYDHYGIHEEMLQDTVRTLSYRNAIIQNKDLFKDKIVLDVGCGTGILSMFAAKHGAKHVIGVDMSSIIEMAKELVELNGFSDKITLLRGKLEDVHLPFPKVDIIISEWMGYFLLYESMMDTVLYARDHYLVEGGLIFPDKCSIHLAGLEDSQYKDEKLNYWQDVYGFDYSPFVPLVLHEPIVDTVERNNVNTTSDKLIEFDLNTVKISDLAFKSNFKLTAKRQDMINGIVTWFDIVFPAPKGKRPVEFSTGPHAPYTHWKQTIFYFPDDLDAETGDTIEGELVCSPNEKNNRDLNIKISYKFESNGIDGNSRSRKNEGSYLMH
Compound,"sensitivity to 3-AT, dot1 deletion (yeast cells; dot1! cells, SC -His plates)","sensitivity to 3-AT, gcn5 deletion (yeast cells; gcn5! cells, SC -His plates)","resistance to 3-AT, gcn5 hmt1 double knockout (yeast cells; gcn5! hmt1! cells vs gcn5! strain, SC -His plates)","sensitivity to 3-AT, hmt1 deletion (yeast cells; hmt1! cells, 20- and 40-mM 3-AT plates, SC -His)",inhibition of Imidazoleglycerol-phosphate dehydratase [1],Km (Hmt1p) [µM]
"Nc1nc[nH]n1 [3-AT, 3-amino-1,2,4-triazole]",did not have an obvious effect,hypersensitive,significantly higher resistance to 3-AT,sustain higher concentrations of 3-AT,competitive inhibitor,–
Ac.K8: synthetic histone H4 peptide (residues 1–18) with acetyllysine at position 8,–,–,–,–,–,0.059 ± 0.02
